Measurements taken from PubChem BioAssay.
The source made the active and inactive calls.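 Rule for the calls, unless noted: active = compounds giving at least 50% inhibition in the cell-based MKP-3 phosphatase rescue imaging test; inactive = the rest.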

Legend:
[1] = inhibitors of TNFa-induced NFkB p65 translocation, primary screen, imaging, HUVEC, MLSMR starter and 10KST1 sets (AID 438;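 active = inhibition above 20% together with a positive visual image hit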;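 note: compound added about 3h40 before a 20 min TNFalpha stimulation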;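 for inhibition: signal is the nuclear over cytoplasmic p65 intensity ratio per well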); details: HUVEC TNFa-induced p65 nuclear translocation; cell count: measured here: nuclei count (cytotoxicity indicator), at 2.08 µM; inhibition: at 2 µM, stronger effect = higher value, 0% TNFa-plus-vehicle, 100% no-TNFa wells
[2] = inhibitors of E-selectin induction by TNFa, primary screen, imaging, HUVEC, immunofluorescence, MLSMR starter and 10KST1 sets (AID 487;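 active = visually confirmed hit in the image check and inhibition above 20%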;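 for inhibition: signal is fraction of cell area covered by stained E-selectin grains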;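 for nuclei count: 100% = median nuclei count of all wells on the same plate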); details: HUVEC TNFalpha-induced E-selectin immunofluorescence imaging, at 2 µM; inhibition: stronger effect = higher value; nuclei count: measured here: cell number, toxicity
[3] = DUSP6 inhibitors restoring Erk phosphorylation by chemical complementation, primary imaging in DUSP6-transfected HeLa (AID 609); details: HeLa MKP-3 transfected, phospho-Erk imaging KS statistic, at 10 µM, cells stimulated with TPA for 15 min;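 for inhibition: phospho-Erk level distribution per well compared with pooled transfected vehicle control wells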
[4] = target: Dual specificity protein phosphatase 6 (Homo sapiens) (UniProt Q16828); assay: as above; details: HeLa MKP-3 transfected, phospho-Erk imaging KS statistic; at 10 µM; stronger effect = higher value; cells stimulated with TPA for 15 min
[5] = target: Voltage-gated potassium channel subunit beta-2 (Rattus norvegicus) (UniProt P62483); assay: KvBeta enzyme negative modulators, primary screen, biochemical, NADPH fluorescence (AID 622;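 active = fluorescence slope higher than the sample average by over 3 SD, cut at about -0.22 in these data, passing the limit was not always enough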;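 note: slope of raw intensity against log time taken from 70 to 1610 s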); details: recombinant KvBeta, 4-cyanobenzaldehyde reduction, at 10 µM, stronger effect = higher value
[6] = target: Voltage-gated potassium channel subunit beta-2 (Rattus norvegicus) (UniProt P62483); assay: KvBeta positive modulators, primary screen, biochemical, NADPH fluorescence (AID 623;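 active = NADPH fluorescence slope more negative than the mean of all samples by about 3 SD, 99.7% confidence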;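 note: fluorescence intensity change per second fitted from 20 to 320 s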); details: Recombinant KvBeta, NADPH fluorescence decrease slope, 10 min; at 10 µM; stronger effect = lower value
[7] = target: Alpha-2C adrenergic receptor (Homo sapiens) (UniProt P18825); assay: modulators of alpha2C/GIRK thallium flux, primary screen, cell-based, HEK293 alpha2C/GIRK1/2 (AID 624;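 active = fluorescence slope after compound addition differing from the mean of all screened samples at 99.7% confidence, in either direction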;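 note: slope of fluorescence ratio to pre-addition baseline per second over 15 to 24 s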); details: thallium flux BTC fluorescence, at 10 µM, actives lie on both sides
[8] = inhibitors of larval lipid processing in zebrafish, primary screen, whole organism, PED6 fluorescence, gall bladder and intestine (AID 686;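 active = a full or partial loss of lipid-probe fluorescence in the fish gall bladder, intestine or both, judged by eye; inactive = no fluorescence loss, or compound toxic to the fish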;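 note: larvae 5 to 7 days old with five fish per well; signal comes from phospholipase A2 cleavage of quenched PED6 carried via bile; overnight exposure to compound and PED6 before scoring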); details: Zebrafish larvae PED6 lipid processing, fluorescence scoring; screened at 20 µM (by protocol)
Summary of the method: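 Doses: 20 µM single dose. Test system: live zebrafish larvae aged 5-7 days, whole organism. Quantity: five larvae per well. Measured by: By-eye fluorescence microscopy. Reagent: ingested quenched lipid PED6 at 100 nM. Read-out: visual per-well fluorescence inhibition score. Times: overnight exposure of larvae to compound plus PED6.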

[9] = inhibitors of Chlamydomonas gravitaxis, primary screen, whole organism, Chlamydomonas reinhardtii, WT vs cilia-less mutant, absorbance, 96-well (AID 463189;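 active = inhibition at or above 50% relative to wild type and mutant plate controls; inactive = inhibition below 50%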;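 note: 0% = wild type cc124 cells in DMSO and 100% = ciliumless bld1 mutant cells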); details: OD600 absorbance, 2 days, at 10 µM, stronger effect = higher value
[10] = measured here: cell density z-score
[11] = measured here: nuclear c-Myc green intensity z-score
[12] = measured here: nuclear pErk red intensity z-score, stronger effect = higher value

Sequence of Alpha-2C adrenergic receptor (Homo sapiens) (P18825 whole entry, looked up): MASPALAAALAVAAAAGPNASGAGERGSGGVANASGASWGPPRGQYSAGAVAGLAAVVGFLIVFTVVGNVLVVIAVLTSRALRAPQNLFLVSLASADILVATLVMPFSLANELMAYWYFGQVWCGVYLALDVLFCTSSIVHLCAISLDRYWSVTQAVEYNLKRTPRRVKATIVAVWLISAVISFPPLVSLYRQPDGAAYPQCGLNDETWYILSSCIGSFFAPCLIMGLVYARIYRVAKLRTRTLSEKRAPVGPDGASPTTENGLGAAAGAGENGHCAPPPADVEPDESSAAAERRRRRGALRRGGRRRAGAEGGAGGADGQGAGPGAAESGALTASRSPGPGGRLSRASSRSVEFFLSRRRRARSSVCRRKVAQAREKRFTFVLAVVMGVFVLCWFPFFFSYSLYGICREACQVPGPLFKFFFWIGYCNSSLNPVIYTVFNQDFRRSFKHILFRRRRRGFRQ
Sequence of Dual specificity protein phosphatase 6 (Homo sapiens) (Q16828 whole entry, looked up): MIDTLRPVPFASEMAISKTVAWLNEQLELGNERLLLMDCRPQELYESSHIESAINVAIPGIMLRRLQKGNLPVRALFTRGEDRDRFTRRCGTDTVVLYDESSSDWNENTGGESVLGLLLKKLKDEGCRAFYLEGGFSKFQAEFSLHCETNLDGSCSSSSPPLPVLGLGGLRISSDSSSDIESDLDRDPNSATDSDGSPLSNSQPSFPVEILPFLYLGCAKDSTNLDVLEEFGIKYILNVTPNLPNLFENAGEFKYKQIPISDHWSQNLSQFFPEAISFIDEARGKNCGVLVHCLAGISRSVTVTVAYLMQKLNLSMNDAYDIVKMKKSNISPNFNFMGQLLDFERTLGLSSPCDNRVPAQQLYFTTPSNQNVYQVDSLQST
Sequence of Voltage-gated potassium channel subunit beta-2 (Rattus norvegicus) (P62483 whole entry, looked up): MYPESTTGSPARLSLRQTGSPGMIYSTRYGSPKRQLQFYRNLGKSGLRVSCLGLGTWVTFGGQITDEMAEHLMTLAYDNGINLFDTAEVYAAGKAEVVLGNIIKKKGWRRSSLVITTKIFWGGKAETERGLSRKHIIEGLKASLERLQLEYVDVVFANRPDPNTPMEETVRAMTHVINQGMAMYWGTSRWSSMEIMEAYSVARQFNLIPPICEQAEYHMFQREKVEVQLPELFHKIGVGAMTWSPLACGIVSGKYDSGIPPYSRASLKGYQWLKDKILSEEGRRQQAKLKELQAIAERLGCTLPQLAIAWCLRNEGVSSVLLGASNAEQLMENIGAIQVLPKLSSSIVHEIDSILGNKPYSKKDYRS

Row | Compound | cell count [1] | inhibition [1] | inhibition [2] | nuclei count [2] | z-score [3, 10] | z-score [3, 11] | z-score [3, 12] | inhibition [4] | fluorescence slope [5] | NADPH fluorescence slope [6] | slope [7] | outcome [8] | inhibition [9]
1 | CN(C)c1nc2n(c(=O)n1)C(C#N)CS2 (stereo unspecified) | 364 | -3.1% (inactive) | -192% (inactive) | 105% | 0.947 | -1.21 | -1.65 | 13.2% (inactive) | -0.438 (inactive) | -5.8e-06 (inactive) | 0.00693 (inactive) | inactive | -3.08% (inactive)
2 | OCCNc1nc(-c2ccccc2)c2ccccc2n1 | 419 | -4.7% (inactive) | -153% (inactive) | 133% | -0.162 | 1.09 | -0.852 | -10.1% (inactive) | -0.341 (inactive) | -1.3e-05 (inactive) | 0.00672 (inactive) | inactive | -5.43% (inactive)
3 | Cc1nc2sc3c(NCc4ccco4)ncnc3c2c2c1COC(C)(C)C2 | 595 | -11% (inactive) | -84.2% (inactive) | 181% | -1.22 | -0.424 | 1.05 | -2.69% (inactive) | -0.373 (inactive) | -3e-05 (inactive) | 0.00585 (inactive) | inactive | 45.7% (inactive)
4 | N#CCCSCc1ccc(OCC(=O)O)cc1 | 547 | -22.2% (inactive) | -141% (inactive) | 138% | 0.922 | -1.08 | 0.0284 | 5.95% (inactive) | -0.488 (inactive) | -9.2e-05 (inactive) | 0.00635 (inactive) | inactive | 2.45% (inactive)
5 | COc1ccc(C2CC(C(F)(F)F)n3ncc(C(=O)Nc4cccc(O)c4)c3N2)cc1OC (stereo unspecified) | 494 | -6.1% (inactive) | -14.4% (inactive) | 119% | -0.0495 | 0.084 | -0.887 | 1.75% (inactive) | -0.483 (inactive) | -0.00017 (inactive) | 0.0043 (inactive) | active; weak signal in gallbladder and intestine | -4.48% (inactive)
6 | Nc1c(Br)cc2oc(-c3ccccc3)nc2c1Br | 539 | -3.4% (inactive) | -23.5% (inactive) | 119% | -0.358 | -0.383 | -0.387 | 6.51% (inactive) | -0.482 (inactive) | -6.5e-05 (inactive) | 0.00567 (inactive) | inactive | -9.35% (inactive)
7 | CSc1nc(N)nc(SCC(=O)CC(=O)OC(C)C)c1C#N | 553 | -7.1% (inactive) | -118% (inactive) | 212% | 0.352 | -0.157 | -2.15 | 16.8% (inactive) | -0.372 (inactive) | -4.1e-07 (inactive) | 0.00422 (inactive) | inactive | 11.6% (inactive)
8 | COc1cccc(-c2nn3c(-c4ccccn4)nnc3s2)c1 | 630 | -8% (inactive) | -117% (inactive) | 150% | 0.488 | -0.624 | -0.933 | 15.5% (inactive) | -0.454 (inactive) | -0.000157 (inactive) | 0.00706 (inactive) | inactive | 65.3% (active)
9 | Cc1coc2c(O)cc3c(c12)OC1(N2CCCCC2)C(=O)NCCCC31 (stereo unspecified) | 537 | -25.4% (inactive) | -78.3% (inactive) | 144% | -0.8 | 0.13 | 2.15 | -15% (inactive) | -0.515 (inactive) | -4.3e-05 (inactive) | 0.00313 (inactive) | inactive | 19.5% (inactive)
10 | CCCOc1ccc(/C(O)=C2/C(=O)C(=O)N(CCN3CCOCC3)C2c2ccccc2)cc1 (stereo unspecified) | 365 | -10.5% (inactive) | -132% (inactive) | 144% | -0.109 | 0.153 | 0.743 | -0.159% (inactive) | -0.426 (inactive) | -6.6e-05 (inactive) | 0.00576 (inactive) | inactive | -3.19% (inactive)
11 | COc1ccc(NC(=O)C2CSC3c4ccccc4C(=O)N23)cc1 (stereo unspecified) | 376 | 0.6% (inactive) | -32.1% (inactive) | 112% | -0.228 | 0.485 | -1.59 | -1.12% (inactive) | -0.355 (inactive) | 2.4e-05 (inactive) | 0.00604 (inactive) | inactive | 127% (active)
12 | Nc1[nH]nc2nc(NCc3ccccc3)c3c(c12)CCN(Cc1ccccc1)C3 | 638 | -12.3% (inactive) | 20% (inactive) | 190% | 1.59 | -1.42 | -0.833 | 15.1% (inactive) | -0.502 (inactive) | -6.3e-05 (inactive) | 0.00406 (inactive) | inactive | 6.13% (inactive)
13 | Cc1cc(C)cc(CC2CC(=O)N(c3cc(C)on3)C2=O)c1 (stereo unspecified) | 491 | -7% (inactive) | -80.4% (inactive) | 132% | -0.204 | -0.209 | 1.15 | 3.66% (inactive) | -0.517 (inactive) | -6.6e-05 (inactive) | 0.00547 (inactive) | inactive | 2.69% (inactive)
14 | N#CCCN(CCC#N)c1nnc(-c2ccccc2)s1 | 391 | -3.1% (inactive) | -60.9% (inactive) | 159% | 1.49 | 1.59 | -1.79 | 17% (inactive) | -0.384 (inactive) | -3.6e-05 (inactive) | 0.00496 (inactive) | inactive; toxic | 27.2% (inactive)
15 | N#CC1=C(C=Nc2ccccc2O)CCC1 | 643 | -12.1% (inactive) | -13.8% (inactive) | 163% | -1.7 | -0.376 | 2.01 | -8.95% (inactive) | -0.416 (inactive) | -6.1e-05 (inactive) | 0.00456 (inactive) | inactive | 11.8% (inactive)
16 | CCCc1nnc(NC(=O)c2c(O)c3c([nH]c2=O)CCCC3)s1 | 312 | -15.5% (inactive) | -42.9% (inactive) | 134% | -0.253 | -0.454 | -0.547 | 17.5% (inactive) | -0.423 (inactive) | -3.6e-05 (inactive) | 0.00662 (inactive) | inactive | 14% (inactive)
17 | Cc1nnc2c(NC(C)C)nc3ccccc3n12 | 381 | -8.4% (inactive) | -63% (inactive) | 137% | 0.584 | -0.494 | -1.32 | 22.7% (inactive) | -0.382 (inactive) | -5.9e-05 (inactive) | 0.0077 (inactive) | inactive | 29.1% (inactive)
18 | OC1(c2cccc(C(F)(F)F)c2)CCN(c2ncnc3c2[nH]c2ccccc23)CC1 | 447 | -2.9% (inactive) | -95% (inactive) | 165% | -0.506 | 1.11 | -2.96 | 34.7% (inactive) | -0.454 (inactive) | -5.6e-05 (inactive) | 0.0037 (inactive) | inactive | 19.3% (inactive)
19 | COC(=O)CN(c1nc(C)cc(OC)n1)S(=O)(=O)c1ccccc1 | 568 | -3.9% (inactive) | -82.4% (inactive) | 122% | -1.67 | 0.823 | -0.13 | 3.56% (inactive) | -0.391 (inactive) | -2.2e-05 (inactive) | 0.00529 (inactive) | inactive | -16.2% (inactive)
20 | COc1ccc(NC(=O)Nc2cccc(C(=O)N3CCOCC3)c2)cc1OC | 543 | 0% (inactive) | -176% (inactive) | 131% | 0.702 | -0.546 | -0.00586 | 12.3% (inactive) | -0.527 (inactive) | -7.4e-05 (inactive) | 0.00529 (inactive) | inactive | 12.3% (inactive)
21 | COc1ccc(Cn2c(=O)c3c(nc(NCCO)n3C)n(C)c2=O)cc1 | 336 | -3.5% (inactive) | -129% (inactive) | 131% | -0.216 | 1.13 | 0.242 | -0.624% (inactive) | -0.369 (inactive) | 3.5e-05 (inactive) | 0.00827 (inactive) | inactive | -14.7% (inactive)
22 | COc1ccc(CCNC2CC(C)N(C)CC2C)cc1OC (stereo unspecified) | 549 | -11.3% (inactive) | -75.9% (inactive) | 170% | 0.099 | -0.11 | 2.07 | -0.608% (inactive) | -0.515 (inactive) | -3e-05 (inactive) | 0.00466 (inactive) | inactive | 12.3% (inactive)
23 | C/C(CC1(O)C(=O)N(Cc2ccccc2)c2ccccc21)=N\O (stereo unspecified) | 645 | -11.4% (inactive) | -28.2% (inactive) | 182% | -1.05 | -1.05 | 1.51 | -7.79% (inactive) | -0.464 (inactive) | -0.000206 (inactive) | 0.0275 (active) | inactive | -6.97% (inactive)
24 | CNc1ccccc1-c1nc2ccccc2n(C)c1=O | 545 | 1.8% (inactive) | -41.8% (inactive) | 154% | 0.495 | -0.326 | 0.207 | 14% (inactive) | -0.488 (inactive) | -7.9e-05 (inactive) | 0.00346 (inactive) | active; weak signal in gallbladder and intestine | 16% (inactive)
25 | Fc1ccccc1-c1nc(N2CCCCC2)c2ccccc2n1 | 364 | -8.4% (inactive) | -149% (inactive) | 173% | 1.66 | 0.183 | -1.27 | 6.04% (inactive) | -0.447 (inactive) | -5.7e-06 (inactive) | 0.00522 (inactive) | inactive | 140% (active)
26 | Cn1cc(C(=O)NCN2CCCCC2)c2ccccc21 | 637 | -1.9% (inactive) | 33.7% (inactive) | 201% | 0.345 | -0.8 | -0.0314 | -5.89% (inactive) | -0.45 (inactive) | -0.000261 (inactive) | 0.00517 (inactive) | inactive | -12.4% (inactive)
27 | CCOc1ccc(-c2nnc3sc(-c4ccccc4OC)nn23)cc1 | 613 | -5.4% (inactive) | 36% (inactive) | 174% | -0.391 | 2.01 | -1.56 | -9.66% (inactive) | -0.403 (inactive) | -0.000132 (inactive) | 0.00485 (inactive) | inactive | 0.927% (inactive)
